Data taken from PubChem BioAssay.
Records with an inconclusive call do not appear.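 The calls were made as follows, unless noted: active = cell viability at or below a set limit in both duplicate runs, the limit being the all-compound median minus 4 SD (cut at about 23% in these data, passing the limit was not always enough); inconclusive = no clear call, values can overlap the other calls; inactive = the rest.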

Key:
[1] = OD615 S. cerevisiae growth inhibition, permissive medium, pilot counter-assay, permissive growth control for S. cerevisiae lifespan shortening project (AID 705;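 active = growth inhibition above 25% in both replicates, a cutoff set 3 SD above the mean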); details: OD615, 24 h, at 10 µM, active compounds read high
In short: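 Material: engineered DeaD yeast; Compound: one dose 10 µM, DMSO 0.25% final; Detection: absorbance (optical density) at 615 nm; Buffer or medium: permissive raffinose/galactose medium; Timing: 24 h exposure, 30 °C.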

[2] = Restrictive medium S. cerevisiae growth inhibition, OD615, pilot screen of yeast lifespan reduction project, restrictive growth control (AID 706;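 active = growth inhibition above a set limit, 3 SD over mean compound inhibition, in both replicates, cut at about 43% in these data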;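 also: modified DeaD lifespan yeast strain shifted to restrictive glucose medium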); details: OD615, 48 h, at 10 µM, active compounds read high
In short: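 Buffer or medium: restrictive glucose medium (CSMM-D); test system: modified S. cerevisiae; doses: single dose of 10 µM compound final, 0.25% DMSO; schedule: 48 h compound exposure at 30 °C; detection: absorbance (optical density) measured at 615 nm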

[3] = viability gain of MRP-1-high H69AR cells under doxorubicin, pilot screen, MRP-1 activator project, CellTiter-Glo, duplicate (AID 807;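 active = viability increase at or above a cutoff of the median across tested compounds plus 3 SD, cut at about 8.5% in these data, passing the limit was not always enough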;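 also: compound pretreatment 18-22 h then 72 h combined with doxorubicin; 0% = doxorubicin alone and 100% = vehicle without doxorubicin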); details: H69AR viability with doxorubicin, CellTiter-Glo luminescence; at 10 µM; active compounds read high
[4] = growth suppression of beta-catenin knockout HCT116, pilot screen, human colon tumor cells (AID 823); details: CellTiter-Glo, 60 h, at 10 µM, active compounds read low;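 also: 0% = wells killed by 20 µM Hyamine and 100% = untreated DMSO cell wells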
[5] = growth suppression of PTEN-deleted HCT116, pilot screen, cell-based, HCT116 clonal line, CellTiter-Glo (AID 824;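 active = viability at or below 27.92% in each of two runs, the all-compound median minus 4 SD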;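 also: 0% = 20 µM Hyamine control and 100% = vehicle cell control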); details: 60 h, at 10 µM, active compounds read low
[6] = inhibitors of the yeast RAM network, pilot screen, dse1pr::URA3 reporter, 5-FOA selection (AID 869;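 active = inhibition over a set limit, the all-compound mean plus 3 SD, in both replicate runs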;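 also: 0% = DMSO wells with no growth and 100% = 10 µM 1-NA-PP1 with full growth; RAM network block rescues cells from 5-FOA so hits raise OD615 growth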); details: S. cerevisiae dse1pr::URA3 5-FOA growth, OD615, 2 d; at 10 µM; active compounds read high; strain carries analog-sensitive mutant Cbk1 kinase
[7] = RAM signaling pathway blockade in yeast – S. cerevisiae, Pdr1DBD-CYC8 efflux-inhibited sensitized strain, primary screen (AID 1298;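 active = RAM network inhibition above 8.4% in each of two replicates, 3 SD over the compound average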;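 also: 0% = DMSO untreated cells without growth and 100% = 10 µM 1-NA-PP1 full growth; higher means more yeast growth rescued from 5-FOA killing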); details: S. cerevisiae cbk1-as DSE1-URA3 strain, 5-FOA growth OD615, 2 d; at 50 µM; active compounds read high

COCCOC(=O)C1=C(C)NC2=C(C(=O)CC(C)(C)C2)C1c1ccc(N(C)C)cc1 (stereo not drawn)
inactive: growth inhibition [1] -16.1% | growth inhibition [2] -21.2% | viability increase [3] -0.49% | viability [4] 97.4% | viability [5] 98.3% | inhibition [6] -0.03% | RAM network inhibition [7] 3.6%

C=CCSc1nnc2c(n1)OC(c1cccnc1)Nc1ccccc1-2 (stereo not drawn)
inactive: growth inhibition [1] 8.11% | growth inhibition [2] 13.7% | viability increase [3] -2.34% | viability [4] 95.5% | viability [5] 88% | inhibition [6] 1.75% | RAM network inhibition [7] 1.38%

O=C1CC(c2cccs2)CC(O)=C1C=NCCN1CCNCC1 (stereo not drawn)
inactive: growth inhibition [1] -11.8% | growth inhibition [2] -6.3% | viability increase [3] -0.54% | viability [4] 98.9% | viability [5] 97.2% | inhibition [6] 0.995% | RAM network inhibition [7] -0.42%

CC(C)NS(=O)(=O)c1ccc(NC(=O)c2cccnc2)cc1
inactive: growth inhibition [1] -12.7% | growth inhibition [2] -17.3% | viability increase [3] -0.51% | viability [4] 112% | viability [5] 97.1% | inhibition [6] 1.95% | RAM network inhibition [7] 1.31%

O=C(COc1ccccc1)Nc1nnc(-c2ccccc2)o1
inactive: growth inhibition [1] -5.84% | growth inhibition [2] 4.22% | viability increase [3] 0.2% | viability [4] 104% | viability [5] 94.1% | inhibition [6] 1.29% | RAM network inhibition [7] -1.25%

O=C(Nc1ccccc1)N(CCCN1CCOCC1)Cc1cccs1
inactive: growth inhibition [1] -1.32% | growth inhibition [2] 9.1% | viability increase [3] -3.05% | viability [4] 96.3% | viability [5] 93.9% | inhibition [6] 2.5% | RAM network inhibition [7] 0.88%

CSc1nnc(Cn2c(=O)sc3ccccc32)n1CCc1ccccc1
inactive: growth inhibition [1] 3.19% | growth inhibition [2] 9.71% | viability increase [3] -1.75% | viability [4] 92.2% | viability [5] 83.3% | inhibition [6] 2.35% | RAM network inhibition [7] 6.93%

CN(Cc1ccccc1)C(=O)CCn1c(=O)oc2ccccc21
inactive: growth inhibition [1] 2.31% | growth inhibition [2] -0.265% | viability increase [3] -1.33% | viability [4] 101% | viability [5] 99.2% | inhibition [6] 1.41% | RAM network inhibition [7] 1.99%

COCCCNC(=O)Cn1nnc(-c2ccc(NC(=O)c3ccc(F)cc3)cc2)n1
inactive: growth inhibition [1] -9.11% | growth inhibition [2] -28.5% | viability increase [3] 0.73% | viability [4] 99.7% | viability [5] 96.8% | inhibition [6] 0.705% | RAM network inhibition [7] 4.54%

Cn1c(Cn2c(=O)sc3ccccc32)nnc1SCC(=O)N1CCOCC1
inactive: growth inhibition [1] -13.2% | growth inhibition [2] -28% | viability increase [3] -1.17% | viability [4] 103% | viability [5] 99.2% | inhibition [6] 2.92% | RAM network inhibition [7] 3.55%

Cc1nc(Nc2nc3ccccc3o2)nc2c1CCC2
inactive: growth inhibition [1] 9.76% | growth inhibition [2] 16.7% | viability increase [3] -1.82% | viability [4] 77.7% | viability [5] 76% | inhibition [6] 0.225% | RAM network inhibition [7] -0.26%

COc1ccccc1-c1c(C)nn2c(NCCN3CCCC3)cc(C)nc12
inactive: growth inhibition [1] -3.48% | growth inhibition [2] 0.235% | viability increase [3] -1.54% | viability [4] 87.1% | viability [5] 92.6% | inhibition [6] 0.815% | RAM network inhibition [7] 2.33%

Cc1cc(NS(=O)(=O)c2ccc(NC(=O)c3cnc4scc(C)n4c3=O)cc2)nc(C)n1
inactive: growth inhibition [1] -8.46% | growth inhibition [2] -14.3% | viability increase [3] -2.16% | viability [4] 102% | viability [5] 98.5% | inhibition [6] 1.31% | RAM network inhibition [7] 4.17%

COc1cc(OC)cc(C(=O)NCC2CCCO2)c1 (stereo not drawn)
inactive: growth inhibition [1] -7.69% | growth inhibition [2] 10.1% | viability increase [3] -1.51% | viability [4] 94.6% | viability [5] 91.7% | inhibition [6] 0.465% | RAM network inhibition [7] 0.29%

Cc1cc(NC(=O)c2cc(-c3cccs3)nc3ccccc23)no1
inactive: growth inhibition [1] 3.04% | growth inhibition [2] -5.12% | viability increase [3] -6.62% | viability [4] 29.3% | viability [5] 30.9% | inhibition [6] 2.11% | RAM network inhibition [7] 8.27%

Cc1cccn2c(=O)c3cc(C(=O)NCCCN4CCOCC4)n(C)c3nc12
inactive: growth inhibition [1] -4.96% | growth inhibition [2] -3.14% | viability increase [3] 0.44% | viability [4] 93.1% | viability [5] 93.1% | inhibition [6] 1.06% | RAM network inhibition [7] 0.37%

CC(c1ccccc1)N1CC(C(=O)N2CCN(c3ccccc3)CC2)CC1=O (stereo not drawn)
inactive: growth inhibition [1] 0.43% | growth inhibition [2] 1.48% | viability increase [3] -1.1% | viability [4] 104% | viability [5] 101% | inhibition [6] 0.54% | RAM network inhibition [7] 4.4%

COc1ccc(NC(=O)C2CCCNC2)cc1OCC(C)C (stereo not drawn)
inactive: growth inhibition [1] -15.2% | growth inhibition [2] -19.2% | viability increase [3] -1.5% | viability [4] 98.4% | viability [5] 97% | inhibition [6] 1.75% | RAM network inhibition [7] 2.92%

O=C(Cn1cnc2c(nnn2-c2ccccc2)c1=O)NCCc1ccccc1
inactive: growth inhibition [1] -0.435% | growth inhibition [2] -10.4% | viability increase [3] -1.04% | viability [4] 105% | viability [5] 100% | inhibition [6] 0.75% | RAM network inhibition [7] 3.12%

COc1ccc(N2CSC3=C(C#N)C(c4cc(OC)c(OC)cc4OC)CC(=O)N3C2)c(OC)c1 (stereo not drawn)
inactive: growth inhibition [1] -2.5% | growth inhibition [2] 31.1% | viability increase [3] -5.15% | viability [4] 71.6% | viability [5] 76.7% | inhibition [6] 1.16% | RAM network inhibition [7] 2.63%

O=C(Nc1nc2ccccc2n1CCN1CCCC1)c1ccc(Cl)cc1
inactive: growth inhibition [1] -9.21% | growth inhibition [2] -13.3% | viability increase [3] -7.07% | viability [4] 59.9% | viability [5] 65.7% | inhibition [6] -0.07% | RAM network inhibition [7] 4.6%

Cn1c(=O)[nH]c(=O)c2c1nc(CN1CCOCC1)n2Cc1ccc(F)cc1
inactive: growth inhibition [1] -6.42% | growth inhibition [2] -18.4% | viability increase [3] -3.24% | viability [4] 98.5% | viability [5] 93.4% | inhibition [6] 2.65% | RAM network inhibition [7] 2.15%

CCc1cc(Br)ccc1N1C(=O)C2CC=CCC2C1=O (stereo not drawn)
inactive: growth inhibition [1] -6.14% | growth inhibition [2] -7.71% | viability increase [3] 0.19% | viability [4] 86.5% | viability [5] 94.9% | inhibition [6] 1.2% | RAM network inhibition [7] 0.4%

Cc1ccc(-c2nc(C3CCCN(S(=O)(=O)c4ccc(C)cc4)C3)no2)cc1 (stereo not drawn)
inactive: growth inhibition [1] -10.8% | growth inhibition [2] 9.18% | viability increase [3] 5.21% | viability [4] 85.2% | viability [5] 84.3% | inhibition [6] 1.08% | RAM network inhibition [7] -1.57%
